Measured values pooled from the literature.
Protocols differ between the studies behind these lines.
Target: Homeodomain-interacting protein kinase 2 (HIPK2, Homo sapiens, UniProt Q9H2X6)
Observed: enzyme activity
Action: inhibitor

| SMILES | test | conditions | remaining activity [%] |
| --- | --- | --- | --- |
| O=C(O)c1ccc2c(c1)nc(NCCc1ccccc1)c1ncncc12 | radiometric | 1 µM | 7 |
| CCCOc1ccc(OC)c(F)c1C(=O)c1ccc(C(=O)N[C@@H]2CNC[C@H]2NC(=O)c2ccc3[nH]ncc3c2)cc1 |  | 10 µM | 94 |
| Cc1cnc(NC2CCOCC2)nc1-n1cnc(C(=O)NC(CN)c2cc(F)cc(Cl)c2)c1 (stereo not drawn) | radiometric | 1 µM | 92 |
| O=C(Nc1cnn(-c2csc(C(=O)NC3COC3)c2)c1)Nc1c(F)cccc1Cl |  | 5 µM | 92.6 |
| CC(C)(C)c1nc(-c2cccc(NS(=O)(=O)c3c(F)cccc3F)c2F)c(-c2ccnc(N)n2)s1 | radiometric | 1 µM | 80 |
| O=C(O)c1ccc2c(c1)nc(NCCc1cccc(F)c1)c1ncncc12 | radiometric | 1 µM | 6 |
| CC(C)(O)[C@H]1CC[C@H](Nc2ccc3ncc(-c4cccc(C(F)(F)F)c4)n3n2)CC1 |  | 1 µM | 70.3 |
| O=C(O)c1ccc2c(c1)nc(Nc1ccc(F)c(Cl)c1)c1ccncc12 | radiometric | 1 µM | 1 |
| Oc1cccc(-c2nc(N3CCOCC3)c3oc4ncccc4c3n2)c1 |  | 10 µM | 18 |
| Cc1sc(C(=O)NC2COC2)cc1-n1cc(NC(=O)Nc2c(F)cccc2Cl)cn1 |  | 10 µM | 103 |
| O=C(O)c1ccc2c(c1)nc(Nc1ccc(Cl)cc1)c1ncncc12 | radiometric | 1 µM | -2 |
| Nc1nc(NC2CCCCC2)sc1C(=O)c1ccccc1 |  | 10 µM | 64 |
